Key:
pepsin = settings: ref Werle et al. (2006); cited from earlier work
elastase = settings: ref Werle et al. (2006); cited from earlier work
[1] = test system: membrane-bound peptidases; settings: ref Werle et al. (2006); cited from earlier work
[2] = In vitro stability of hPTH; format: physicochemical
How it was run: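 Peptide (1.0 mg teriparatide acetate per mL in 50 mM Tris, pH 6.5, no SBTI) mixed 1:1 with enzyme-free Tris buffer and incubated at 37 °C with shaking. Samples were taken at 2, 5, 10, 15, 30 and 60 min and quenched with an equal volume of 0.5% TFA. A zero-time mix served as 100%. Peptide was measured by C18 HPLC-UV. Run in duplicate.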

trypsin = settings: ref Werle et al. (2006); cited from earlier work
aminopeptidase N = settings: ref Werle et al. (2006); cited from earlier work
chymotrypsin = settings: ref Werle et al. (2006); cited from earlier work
[3] = SBTI at the levels found in the tested formulations; ref Hernández-Ledesma and Hsieh, 2017; Burshtein et al. 2018b; cited from earlier work
[4] = 50 mM Tris buffer without protease, pH 6.5

Row | remaining at 0.25 h, 0.5 mg/mL [2, 4] [%] | remaining at 0.5 h, 0.5 mg/mL [2, 4] [%] | remaining at 1 h, 0.5 mg/mL [2, 4] [%] | stability of hPTH(1–34) alone ([2]; no protease, no SBTI, 50 mM Tris buffer pH 6.5, 37 °C, HPLC-UV, n = 2) | Compound | degradation by GIT protease pepsin (pepsin) | effect of elastase on the degradation of hPTH(1–34) (elastase) | effect of membrane-bound peptidases on the degradation of hPTH(1–34) [1] | degradation by GIT protease trypsin (trypsin) | effect of aminopeptidase N on the degradation of hPTH(1–34) (aminopeptidase N) | degradation by GIT protease chymotrypsin (chymotrypsin) | tolerability in human trials [3]
1 | 100 | 100 | 100 | stable for at least one hour | CC[C@H](C)[C@H](NC(=O)[C@H](CCC(=O)O)NC(=O)[C@H](CO)NC(=O)[C@@H](NC(=O)[C@@H](N)CO)C(C)C)C(=O)N[C@@H](CCC(N)=O)C(=O)N[C@@H](CC(C)C)C(=O)N[C@@H](CCSC)C(=O)N[C@@H](Cc1cnc[nH]1)C(=O)N[C@@H](CC(N)=O)C(=O)N[C@@H](CC(C)C)C(=O)NCC(=O)N[C@@H](CCCCN)C(=O)N[C@@H](Cc1cnc[nH]1)C(=O)N[C@@H](CC(C)C)C(=O)N[C@@H](CC(N)=O)C(=O)N[C@@H](CO)C(=O)N[C@@H](CCSC)C(=O)N[C@@H](CCC(=O)O)C(=O)N[C@@H](CCCN=C(N)N)C(=O)N[C@H](C(=O)N[C@@H](CCC(=O)O)C(=O)N[C@@H](Cc1c[nH]c2ccccc12)C(=O)N[C@@H](CC(C)C)C(=O)N[C@@H](CCCN=C(N)N)C(=O)N[C@@H](CCCCN)C(=O)N[C@@H](CCCCN)C(=O)N[C@@H](CC(C)C)C(=O)N[C@@H](CCC(N)=O)C(=O)N[C@@H](CC(=O)O)C(=O)N[C@H](C(=O)N[C@@H](Cc1cnc[nH]1)C(=O)N[C@@H](CC(N)=O)C(=O)N[C@@H](Cc1ccccc1)C(=O)O)C(C)C)C(C)C [hPTH(1–34), teriparatide] | rapidly degraded | very limited effect | very limited effect | rapidly degraded | very limited effect | rapidly degraded | 
2 |  |  |  |  | soybean trypsin inhibitor [SBTI] |  |  |  |  |  |  | well tolerated
